Reference: ChEMBL document CHEMBL2384933, “Vitexin inhibits inflammatory pain in mice by targeting TRPV1, oxidative stress, and cytokines” (J Nat Prod, 2013)
Active and inactive are the calls of the source.

Experiments:
[1] = tested on: Mus musculus; experiment: Antinociceptive activity in ip dosed Swiss mouse assessed as inhibition of carrageenan-induced thermal hyperalgesia administered 30 mins prior to carrageenan-challenge measured after 1 to 5 hrs by hot plate test; assay type: functional, organism-based
Procedure, shortened: (§1)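 Doses of 1–10 mg/kg given ip 30 min before intraplantar carrageenan (300 μg/paw). Hot plate held at 55 °C; latency to jump or lick paws recorded at 1, 3 and 5 h, with a 30 s cutoff. Two baseline latencies taken at least 10 min apart. Six mice per group.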

[2] = tested on: Mus musculus; experiment: Antinociceptive activity in Swiss mouse assessed as inhibition of phenyl-p-benzoquinone-induced writhing response at 10 mg/kg, ip administered 30 mins prior to phenyl-p-benzoquinone-challenge measured for 20 mins; assay type: functional, organism-based; set-up: dose 10 mg/kg
Procedure, shortened: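 Pretreatment ip 30 min before ip phenyl-p-benzoquinone (1890 μg/kg in 2% DMSO/saline). Cumulative writhing score counted over 20 min. Six mice per group; representative of two experiments.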

[3] = tested on: Mus musculus; experiment: Antinociceptive activity in Swiss mouse assessed as inhibition of carrageenan-induced mechanical hyperalgesia at 1 to 3 mg/kg, ip administered 30 mins prior to carrageenan-challenge measured after 3 hrs by electronic pressure-meter test; assay type: functional, organism-based
Procedure, shortened: (§2)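 Doses of 1–10 mg/kg given ip 30 min before intraplantar carrageenan (300 μg/paw). Electronic pressure-meter applied to mice on a wire grid floor; paw withdrawal with flinching was the end point, and each value is the average of three readings. Result reported as Δ withdrawal threshold (g) from baseline at 1, 3 and 5 h. Six mice per group; two-way ANOVA.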

[4] = tested on: Mus musculus; experiment: Antinociceptive activity in Swiss mouse assessed as inhibition of carrageenan-induced thermal hyperalgesia at 3 to 10 mg/kg, ip administered 30 mins prior to carrageenan-challenge measured after 1 to 5 hrs by hot plate test; assay type: functional, organism-based; procedure, shortened: as §1
[5] = tested on: Mus musculus; experiment: Antinociceptive activity in Swiss mouse assessed as inhibition of complete Freund's adjuvant-induced thermal hyperalgesia at 10 mg/kg, ip administered 24 hrs after complete Freund's adjuvant-challenge for seven days by hot plate test; assay type: functional, organism-based; set-up: dose 10 mg/kg
Procedure, shortened: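 Treatment at 10 mg/kg ip given daily, starting 24 h after intraplantar CFA (10 μL/paw), for seven days. Electronic pressure-meter (Δ threshold, g) and hot plate (55 °C, 30 s cutoff) read every 24 h over days 1–8. Six mice per group.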

[6] = tested on: Mus musculus; experiment: Antinociceptive activity in Swiss mouse assessed as inhibition of acetic acid-induced writhing response at 0.3 mg/kg, ip administered 30 mins prior to acetic acid-challenge measured for 20 mins; assay type: functional, organism-based; set-up: dose 0.3 mg/kg
Procedure, shortened: (§3)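 Doses of 0.3–10 mg/kg given ip in saline 30 min before ip acetic acid (0.8% v/v in saline, 10 mL/kg). Cumulative abdominal writhing counted over 20 min and presented in 2-min intervals. Six mice per group; representative of two experiments.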

[7] = tested on: Mus musculus; experiment: Neurotoxicity in Swiss mouse assessed as change in motor response at 10 mg/kg, ip after 5.5 hrs by rotarod test (reference value: 180 seconds); assay type: toxicity, organism-based; set-up: dose 10 mg/kg, route intraperitoneal; conditions: in vivo
Procedure, shortened: (§4)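 Rota-rod with a 2.5 cm bar at 22 rpm. Mice pre-selected 24 h earlier by staying on the bar for two consecutive 180 s periods. Given 10 mg/kg ip (vehicle 2% DMSO in saline) and tested at 1.5, 3.5 and 5.5 h, with a 180 s cutoff. n = 6.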

[8] = tested on: Mus musculus; experiment: Antinociceptive activity in ip dosed Swiss mouse assessed as inhibition of carrageenan-induced mechanical hyperalgesia administered 30 mins prior to carrageenan-challenge measured at 1 to 5 hrs by electronic pressure-meter test; assay type: functional, organism-based; procedure, shortened: as §2
[9] = tested on: Mus musculus; experiment: Antinociceptive activity in Swiss mouse assessed as inhibition of capsaicin-induced mechanical hyperalgesia at 10 mg/kg, ip administered 30 mins prior to capsaicin-challenge measured after 1 to 5 hrs by electronic pressure-meter test; assay type: functional, organism-based; set-up: dose 10 mg/kg
Procedure, shortened: (§5)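 Dosed at 10 mg/kg ip 30 min before intraplantar capsaicin (1.6 μg/paw). Mechanical hyperalgesia measured by electronic pressure-meter as Δ withdrawal threshold (g), average of three readings. Thermal hyperalgesia measured as hot-plate latency at 55 °C with a 30 s cutoff. Both read at 1, 3 and 5 h. Six mice per group.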

[10] = tested on: Mus musculus; experiment: Antiinflammatory activity in Swiss mouse assessed as inhibition of carrageenan-induced IL-1beta production 10 mg/kg, ip administered 30 mins prior to carrageenan-challenge measured after 3 hrs by ELISA; assay type: functional, organism-based; set-up: dose 10 mg/kg; conditions: at 10 mg/kg
Procedure, shortened: (§6)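 Compound given ip in saline 30 min before intraplantar carrageenan (300 μg/paw). Paw skin taken 3 h later and homogenized in 500 μL buffer with protease inhibitors. TNF-α, IL-1β, IL-6, IL-33 and IL-10 measured by ELISA, reported as pg/100 mg tissue. Saline-injected paws served as controls. Six mice per group; representative of two experiments.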

[11] = tested on: Mus musculus; experiment: Antiinflammatory activity in Swiss mouse assessed as increase in carrageenan-induced IL-10 production 10 mg/kg, ip administered 30 mins prior to carrageenan-challenge measured after 3 hrs by ELISA; assay type: functional, organism-based; set-up: dose 10 mg/kg; procedure, shortened: as §6
[12] = tested on: Mus musculus; experiment: Antinociceptive activity in ip dosed Swiss mouse assessed as inhibition of acetic acid-induced writhing response administered 30 mins prior to acetic acid-challenge measured for 20 mins; assay type: functional, organism-based; procedure, shortened: as §3
[13] = tested on: Mus musculus; experiment: Antinociceptive activity in Swiss mouse assessed as inhibition of capsaicin-induced thermal hyperalgesia at 10 mg/kg, ip administered 30 mins prior to capsaicin-challenge measured after 1 to 3 hrs by hot plate test; assay type: functional, organism-based; set-up: dose 10 mg/kg; procedure, shortened: as §5
[14] = tested on: Mus musculus; experiment: Antioxidant activity in Swiss mouse assessed as prevention of carrageenan-induced decrease in 2,2'-Azinobis(3-ethylbenzothiazoline 6-sulfonic acid) scavenging ability at 10 mg/kg, ip administered 30 mins prior to carrageenan-challenge measured after 3 hrs by spectrophotometric analysis; assay type: functional, organism-based; set-up: dose 10 mg/kg
Procedure, shortened: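 Given at 10 mg/kg ip 30 min before intraplantar carrageenan; plantar skin taken at 3 h, two mice pooled per sample. Tissue homogenized in 1.15% KCl. FRAP: 37 °C for 30 min, absorbance at 595 nm. ABTS: diluted to A730 0.80 in PBS pH 7.4, read at 730 nm after 6 min. Both expressed as Trolox equivalents/mg tissue (Trolox standard 1.5–30 μmol/L final).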

[15] = tested on: Mus musculus; experiment: Antinociceptive activity in Swiss mouse assessed as inhibition of acetic acid-induced writhing response at 1 to 3 mg/kg, ip administered 30 mins prior to acetic acid-challenge measured for 20 mins; assay type: functional, organism-based; procedure, shortened: as §3
[16] = tested on: Mus musculus; experiment: Neurotoxicity in Swiss mouse assessed as change in motor response at 10 mg/kg, ip after 1.5 hrs by rotarod test (reference value: 180 seconds); assay type: toxicity, organism-based; set-up: dose 10 mg/kg, route intraperitoneal; conditions: in vivo; procedure, shortened: as §4
[17] = tested on: Mus musculus; experiment: Antinociceptive activity in Swiss mouse assessed as decrease in capsaicin-induced time spent for licking paw at 10 mg/kg, ip administered 30 mins prior to capsaicin-challenge measured after 5 mins; assay type: functional, organism-based; set-up: dose 10 mg/kg
Procedure, shortened: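 Pretreatment ip 30 min before intraplantar capsaicin (1.6 μg/paw), given after an adaptation period. Mice observed individually for 5 min afterwards. Total flinches and time spent licking the injected paw were scored. Six mice per group; representative of two experiments; one-way ANOVA with Tukey's test.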

[18] = tested on: Mus musculus; experiment: Antiinflammatory activity in Swiss mouse assessed as inhibition of carrageenan-induced IL-33 production 10 mg/kg, ip administered 30 mins prior to carrageenan-challenge measured after 3 hrs by ELISA; assay type: functional, organism-based; set-up: dose 10 mg/kg; conditions: at 10 mg/kg; procedure, shortened: as §6

O=c1cc(-c2ccc(O)cc2)oc2c([C@@H]3O[C@H](CO)[C@@H](O)[C@H](O)[C@H]3O)c(O)cc(O)c12 [VITEXIN]
180 s: Time [7] | Time [16]
active: inhibition [1] Dose-dependent effect | inhibition [2] | inhibition [3] | inhibition [4] | inhibition [5] | inhibition [6] | inhibition [8] Dose-dependent effect | inhibition [9] | inhibition [10] | Activity [11] | inhibition [12] Dose-dependent effect | inhibition [13] | Activity [14] | inhibition [15] | inhibition [17] | inhibition [18]
